Screening results as filed in PubChem BioAssay.
KDM4C inh = blocks human GASC-1 (KDM4C) demethylase activity; GST-KDM4C 2-372, H3K9me3 peptide, LANCE TR-FRET; 96,000 tested, 0.15% active; inhibition, % at 12.5 µM; Q9H3R0; AID 720574;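 active = mean replicate inhibition above about 25%, with at least 55% of replicates also reaching it, limit read from the data, passing the limit was not always enough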
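reagent = H3K9me3 peptide substrate, Fe(II), 2-oxoglutarate | system = GST-tagged GASC-1 (JMJD2C) catalytic fragment, aa 2-372 | amount = enzyme final amount 10 nM | read-out = Fall in 671/618 emission ratio as inhibition | medium = HEPES buffer, pH 7.5, plus ascorbate | schedule = 30 min reaction, 60 min detection, RT | measured by = LANCE TR-FRET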
IDH1 R132H inh = blocks human IDH1 R132H reductase activity. diaphorase/resazurin fluorescence, 60 min. AID 624101. O75874. inhibition, % at 10 µM. 70,000 tested, 0.18% active; in the data active = inhibition above about 34%;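 note: 0% = DMSO and 100% = no enzyme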
* marks the source's active call; other numbers are inactive results; · = no result shown. The full list was thinned out, with hits kept by preference.

SMILES | KDM4C inh | IDH1 R132H inh
CC(C)(C)c1ccc(OCC(=O)NCc2cccnc2)c(Br)c1 | · | 0
Cc1cc(N)n(-c2ccc(Oc3ccccc3)cc2S(=O)(=O)O)n1 | · | -1
C[C@@H]1CN([C@H](C)CO)S(=O)(=O)c2ccc(C3=CCCCC3)cc2O[C@@H]1CN(C)Cc1cccnc1 | -2 | ·
COc1ccc(C(C)C)cc1S(=O)(=O)Nc1cccc(C(=O)O)c1 | · | 0
C[C@@H]1CN([C@@H](C)CO)S(=O)(=O)c2ccc(C3=CCCCC3)cc2O[C@@H]1CN(C)Cc1cccnc1 | 0 | 38*
Cc1cc(-c2ccc(N=Nc3cc(S(=O)(=O)O)c4ccccc4c3N)c(C)c2)ccc1N=Nc1cc(S(=O)(=O)O)c2ccccc2c1N | · | 43*
C[C@@H]1CN([C@@H](C)CO)S(=O)(=O)c2ccc(C3=CCCCC3)cc2O[C@@H]1CN(C)C(=O)Cc1ccncc1 | -2 | ·
